Published values gathered from unrelated publications.
Target: Cyclin-G-associated kinase (GAK, Homo sapiens, UniProt O14976)
One construct used (O14976 1-1311): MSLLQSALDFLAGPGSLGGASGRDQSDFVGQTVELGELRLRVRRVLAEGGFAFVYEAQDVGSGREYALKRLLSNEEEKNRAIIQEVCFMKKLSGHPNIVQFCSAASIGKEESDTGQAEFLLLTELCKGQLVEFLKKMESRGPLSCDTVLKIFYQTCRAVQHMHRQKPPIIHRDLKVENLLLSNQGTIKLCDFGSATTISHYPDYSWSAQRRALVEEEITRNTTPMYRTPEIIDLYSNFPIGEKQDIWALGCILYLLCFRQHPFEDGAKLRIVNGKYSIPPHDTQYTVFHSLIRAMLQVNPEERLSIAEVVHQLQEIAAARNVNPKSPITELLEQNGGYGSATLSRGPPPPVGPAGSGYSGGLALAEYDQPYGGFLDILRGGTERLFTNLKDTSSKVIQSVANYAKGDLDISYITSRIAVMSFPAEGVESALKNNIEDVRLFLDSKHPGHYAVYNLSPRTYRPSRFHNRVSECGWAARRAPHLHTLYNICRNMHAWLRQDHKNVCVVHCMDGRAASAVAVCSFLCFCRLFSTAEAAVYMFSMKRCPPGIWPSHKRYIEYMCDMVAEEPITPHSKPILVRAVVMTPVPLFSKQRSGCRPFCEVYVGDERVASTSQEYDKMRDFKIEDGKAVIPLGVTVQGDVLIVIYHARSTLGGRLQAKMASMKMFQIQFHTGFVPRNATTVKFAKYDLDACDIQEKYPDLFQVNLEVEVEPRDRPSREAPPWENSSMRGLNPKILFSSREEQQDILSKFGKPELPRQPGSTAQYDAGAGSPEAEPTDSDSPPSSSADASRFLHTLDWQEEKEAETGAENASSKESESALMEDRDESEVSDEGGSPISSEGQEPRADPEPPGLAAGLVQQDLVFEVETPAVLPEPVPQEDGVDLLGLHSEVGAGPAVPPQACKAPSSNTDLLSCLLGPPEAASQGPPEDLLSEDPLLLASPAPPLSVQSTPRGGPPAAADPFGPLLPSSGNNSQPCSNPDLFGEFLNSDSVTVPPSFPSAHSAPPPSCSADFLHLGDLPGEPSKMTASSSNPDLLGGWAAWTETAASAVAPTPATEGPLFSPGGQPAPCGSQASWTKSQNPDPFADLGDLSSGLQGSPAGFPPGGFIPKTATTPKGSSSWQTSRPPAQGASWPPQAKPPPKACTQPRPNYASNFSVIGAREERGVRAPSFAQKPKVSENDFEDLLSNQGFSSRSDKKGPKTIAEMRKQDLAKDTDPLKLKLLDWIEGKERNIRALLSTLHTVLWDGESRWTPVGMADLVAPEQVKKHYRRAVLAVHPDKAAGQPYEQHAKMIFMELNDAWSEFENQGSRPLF

| Compound | test | setting | remaining binding [%] |
| --- | --- | --- | --- |
| Cc1cnn2ncc(-c3ccnc(N(C)C)n3)c2c1 | binding | 1 µM | 52 |
| O=C(NCCCN1CCOCC1)c1ccc(Nc2nccc(-c3cc4ccccc4s3)n2)cc1 | binding, competition with immobilised ligand | 1 µM | 21 |
| COc1cnc(Nc2cccc(S(N)(=O)=O)c2)nc1N1CCN(c2ccccc2)C(=O)C1 | binding, competition with immobilised ligand | 1 µM | 57 |
| COc1ccnn2ncc(-c3ccnc(N(C)C)n3)c12 | binding | 1 µM | 73 |
| Cc1cc(C)c(-n2ccn3nc(-c4cccnc4)cc23)cc1NC(=O)c1cc(C#N)cc(S(F)(F)(F)(F)F)c1 | cell-free assay, competition with immobilised ligand | 0.1 µM | 83.3 |
| C[C@@H](c1ccc(-n2cnc3c(N)ncnc32)cc1)N1CCc2nn(C)c(Cc3ccccc3)c2C1=O | binding, competition with immobilised ligand | 0.1 µM | 99 |
| c1cnn2ncc(-c3ccnc(N4CCC45COC5)n3)c2c1 | binding | 1 µM | 56 |
| O=C(Nc1c[nH]nc1C(=O)NC1CCNCC1)c1cc(F)cc(F)c1 | binding, competition with immobilised ligand | 1 µM | 90 |
| CC(C)(O)c1cncc(-c2nc3ccc(F)cc3n2C2CC2)c1 | cell-free assay, competition with immobilised ligand | 1 µM | 100 |
| CCN1CCN(Cc2ccc(C(=O)Nc3ccc(C)c(Oc4ccc5c(c4)CC(=O)N5)c3)cc2C(F)(F)F)CC1 | binding, competition with immobilised ligand | 1 µM | 100 |
| CN(C)c1nccc(-c2cnn3ncccc23)n1 | binding | 1 µM | 82 |
| C[C@@H]1CN(c2cc(-c3nn(C)c4ccc(OC5(C)CC5)cc34)ncn2)C[C@H](C)O1 | cell-free assay, competition with immobilised ligand | 1 µM | 86 |
| CNC(=O)[C@@H]1CC[C@@H](n2c(-c3ccc4cnccc4c3)nc3ccc(C(=O)NCc4cccc(C(N)=O)c4)cc32)C1 | binding, competition with immobilised ligand | 1 µM | 100 |
| CCS(=O)(=O)c1cc2cc(C[C@](O)(CC(C)(C)c3ccc(F)cc3C(N)=O)C(F)(F)F)[nH]c2cn1 | cell-free assay, competition with immobilised ligand | 1 µM | 100 |
| CN(c1nccc(-c2cnn3ncccc23)n1)C1CC1 | binding | 1 µM | 100 |
| O=C(NCCCN1CCOCC1)c1ccc(Nc2ncc(Cl)c(-c3ccc(Cl)s3)n2)cc1 | binding, competition with immobilised ligand | 1 µM | 15 |
| N#CC1(c2ccccn2)CCN(Cc2cc(C(=O)N3CCCC3)c(=O)n3ccccc23)CC1 | cell-free assay, competition with immobilised ligand | 1 µM | 100 |
| O=C(c1ccc(Nc2nccc(-c3cc4ccccc4s3)n2)cc1)N1CCC(N2CCCC2)CC1 | binding, competition with immobilised ligand | 1 µM | 34 |
| C[C@H]1CCN(c2nccc(-c3cnn4ncccc34)n2)C1 | binding | 1 µM | 28 |
| C[C@H](c1ccc(F)cc1)N(Cc1cccc(C(=O)O)c1)C(=O)c1cnc2ccccc2c1 | cell-free assay, competition with immobilised ligand | 1 µM | 98 |
| CN(C)c1nccc(-c2cnc3ncccn23)n1 | binding | 1 µM | 72 |
| C[C@@H](c1cccc(C#N)c1)n1cc(Cl)cc(C(N)=O)c1=N | cell-free assay, competition with immobilised ligand | 1 µM | 100 |
